The target in data set [1] is Hypoxia inducible factors; HIF-1-alpha, HIF-2-alpha (Homo sapiens, UniProt Q16665+Q99814). The experiment in a line: Inhibition of HIF1 signaling in human U251 cells expressing VEGF by VEGF promoter-driven PLAP reporter gene assay. The class given is cell-based. Particulars: u-251. In outline: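 U251/VEGF-PLAP reporter cells seeded at 4.0 × 10⁴ cells/well and incubated overnight before compounds were added. Compounds were dissolved in DMSO and diluted in culture medium, final DMSO ≤0.2% (v/v). Cells grown in DMEM with 10% FBS at 37 °C, 5% CO₂, under 21% O₂ (normoxia) or 2% O₂ (hypoxia).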

Data set [2] deals with U-251. The experiment in a line: Antitumor activity against human U251 cells xenografted in BALB/cA mouse assessed as delay in tumor growth at 12.5 to 100 mg/kg, po dosed daily for 11 days. In kind it is functional, organism-based. In outline:
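Untransfected U251 cells injected subcutaneously into flank or hind leg of female BALB/cA nu/nu mice and grown to about 300 mm³. Mice stratified into groups of 5 with similar mean tumor volume. Dosed orally at 10 mL/kg once daily for 11 days. Vehicle was DMSO/Tween-80 (35:65) diluted 5-fold with saline just before dosing. Tumor volume (length × diameter²/2) measured twice weekly and expressed relative to pretreatment size.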

The test system of data set [3] is Mus musculus. The experiment in a line: Suppression of HIF1alpha protein expression in BALB/cA mouse xenografted with human U251 cells at 12.5 mg/kg, po after 3 hrs by ELISA. In kind it is functional, organism-based. Details: dose 12.5 mg/kg. Particulars: U-251. In outline: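 Single oral dose given to female nude BALB/cA mice with subcutaneous U251 xenografts. Tumors collected at 3, 12, 16 and 24 h after dosing. HIF-1α in total tumor extracts measured by ELISA and normalized to total protein. Mean ± SD reported.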
For orientation: A xenograft is tissue or cells of one species grown in another, often human tumour cells in immunodeficient mice.

The test system of data set [4] is Mus musculus. The experiment in a line: Toxicity in BALB/cA mouse xenografted with human U251 cells assessed as mouse survival at 50 mg/kg/day, po. The arrangement: route oral. The class given is organism-based, U-251. Particulars: in vivo. In outline:
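Survival model: untransfected U251 cells implanted intracranially in athymic mice. Oral dosing once daily for about 50 days. Dose formulated in DMSO/Tween-80 (35:65) and diluted 5-fold with saline immediately before administration.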

The subject of data set [5] is Mus musculus. The experiment in a line: Toxicity in BALB/cA mouse xenografted with human U251 cells assessed as reduction in body weight at 12.5 to 100 mg/kg, po dosed daily for 11 days. Particulars: in vivo, 264 h. The class given is organism-based, U-251. Details: dose 12.5-100 mg/kg, route oral. In outline: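 Female BALB/cA nu/nu mice carried subcutaneous untransfected U251 tumors of about 300 mm³, 5 per group. Given oral doses at 10 mL/kg once daily for 11 days in DMSO/Tween-80 (35:65) diluted 5-fold in saline. Body weight was followed alongside tumor volume.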

Data set [6] deals with Mus musculus. The experiment in a line: Suppression of HIF1alpha protein expression in BALB/cA mouse xenografted with human U251 cells at 50 to 100 mg/kg, po after 24 hrs by ELISA. In kind it is functional, organism-based. Particulars: U-251. In outline: (§1)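 Female BALB/cA nu/nu mice bearing subcutaneous untransfected U251 tumors (~300 mm³) got a single oral dose at 10 mL/kg in DMSO/Tween-80 (35:65) diluted 5-fold with saline. Tumors harvested 24 h later, frozen in liquid nitrogen and fragmented, then lysed in Tris pH 7.5/NaCl/Triton X-100 buffer and centrifuged. HIF-1α measured by ELISA, normalized to BCA total protein, expressed as % of vehicle control. Mean of three animals.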

The subject of data set [7] is Mus musculus. Nature of the data set: Suppression of HIF1alpha mRNA expression in BALB/cA mouse xenografted with human U251 cells at 50 to 100 mg/kg, po after 24 hrs. In kind it is functional, organism-based. Particulars: U-251.
The test system of data set [8] is U-251. Nature of the data set: Suppression of hypoxia-induced HIF1alpha protein expression in human U251 cells at 0.0001 to 1 uM incubated for 6 hrs by ELISA method. In kind it is functional, cell-based. In outline: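 Untransfected U251 cells at 4 × 10⁴ cells/well were exposed to compound for 6 h under hypoxia (2% O₂), with normoxia (21% O₂) as comparison. Cells were lysed in Tris/NaCl/Triton buffer, lysate diluted fivefold in PBS with 1% BSA, and HIF-1α quantified by ELISA. Mean of two wells.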

For data set [9], the system named is U-251. Nature of the data set: Suppression of deferoxamine-induced HIF1alpha protein expression in human U251 cells at 0.0001 to 1 uM incubated for 6 hrs by ELISA method. The class given is functional, cell-based. In outline: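 Untransfected U251 cells at 4 × 10⁴ cells/well were treated for 6 h with a range of compound concentrations. Conditions were 21% O₂, 2% O₂, or 21% O₂ plus 100 µM deferoxamine. Cells were lysed, lysate diluted fivefold in PBS/1% BSA, and HIF-1α measured by total HIF-1α ELISA. Mean of two wells.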
On the technique in general: In an ELISA, binding on a coated surface is turned into a signal by an enzyme label.

Data set [10] relates to U-251. Nature of the data set: Suppression of hypoxia-induced HIF1alpha protein expression in human U251 cells at 0.0001 to 1 uM incubated for 6 hrs in presence of 25 uM proteasome inhibitor MG132 by ELISA method. In kind it is functional, cell-based. In outline: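 Untransfected U251 cells (4 × 10⁴/well) were incubated with graded compound concentrations for 6 h under 21% O₂, 2% O₂, or 2% O₂ with 25 µM MG132. Lysates were diluted fivefold in PBS/1% BSA and HIF-1α measured by ELISA. Mean of two wells.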

For data set [11], the system named is U-251. Nature of the data set: Suppression of HIF1alpha mRNA expression in human U251 cells. In kind it is functional, cell-based.
For data set [12], the system named is Mus musculus. The experiment in a line: Suppression of HIF1alpha protein expression in BALB/cA mouse xenografted with human U251 cells at 6.25 to 12.5 mg/kg, po after 24 hrs by ELISA. The class given is functional, organism-based. Particulars: U-251. In outline:
as §1

The test system of data set [13] is Mus musculus. The experiment in a line: Toxicity in BALB/cA mouse xenografted with human U251 cells assessed as reduction in body weight at 12.5 mg/kg, po after 24 hrs. The class given is organism-based, U-251. The arrangement: dose 12.5 mg/kg, route oral; scale not given: the % may be the effect or the level left. Particulars: in vivo. In outline:
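Nude female BALB/cA mice bearing subcutaneous U251 tumors received one oral dose (10 mL/kg; DMSO/Tween-80 35:65 diluted 5-fold with saline). Body weight was compared with vehicle controls 24 h after dosing.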

Structures are written as SMILES. Active and inactive are the calls of the source. The rule behind the calls is not given here.

For orientation: IC50 means the concentration that inhibits the measured activity by half. `O=C(Nc1ccc(CN2CCOCC2)cc1)c1ccc(I)cc1` displayed an IC50 in [1] of 2500 nM.

In data set [1], `O=C(Nc1ccc(C#CC2(O)CCCCC2)cc1)c1ccc(CN2CCN(Cc3cccnc3)CC2)cc1` gave a 50% inhibitory concentration (IC50) of more than 200 nM.

Regarding `O=C(Nc1ccc(C(F)(F)F)cc1)c1ccc(CC2CCN(Cc3ccncc3)CC2)cc1`, the 50% inhibitory concentration (IC50) in data set [1] was 110 nM.

In data set [1], `O=C(Nc1ccc(C(F)(F)F)cc1)c1ccc(CN2CCOCC2)nc1` came in with an IC50 of 4500 nM.

For `Nc1ncccc1C(=O)N1CCN(Cc2ccc(C(=O)Nc3ccc(C#Cc4ccccc4)cc3)cc2)CC1`, the TGI entry in the data set on U-251 [2] was “Active”. Further, the inhibition result with Mus musculus [3] and in the data set with Mus musculus [6] was “Active” each time. In [1], this compound registered an IC50 of 21 nM. The Survival with Mus musculus [4] was 50 days. The Activity result in the data set on Mus musculus [5] is listed as “Non-toxic”. Besides, in the data set on Mus musculus [7], the inhibition result is “inactive”.

`CN(CCN(C)Cc1cccnc1)Cc1ccc(C(=O)Nc2ccc(C(F)(F)F)cc2)cc1` yielded an IC50 in data set [1] of 120 nM.

With `O=C(Nc1ccccc1)c1ccc(CN2CCOCC2)cc1`, the 50% inhibitory concentration (IC50) in data set [1] was determined as 5400 nM.

Compound `O=C(Nc1ccc(C(F)(F)F)cc1)c1ccc(CN2CCN(Cc3ccccc3)CC2)cc1` registered an IC50 in [1] of 13 nM.

For `O=C(Nc1ccc(I)cc1)c1ccc(CN2CCOCC2)cc1`, the IC50 in data set [1] stood at 560 nM.

In data set [1], `Nc1ncccc1C(=O)N1CCN(Cc2ccc(C(=O)Nc3ccc(C#CC45CC6CC(CC(C6)C4)C5)cc3)cc2)CC1` gave an IC50 of 5.8 nM.

In turn, `C[C@@H]1CN(Cc2cccnc2)CCN1Cc1ccc(C(=O)Nc2ccc(C(F)(F)F)cc2)cc1` returned an IC50 in data set [1] of 13 nM.

As to `O=C(Nc1ccc(C#CC23CC4CC(CC(C4)C2)C3)cc1)c1ccc(CN2CCN(Cc3cccnc3)CC2)cc1`, the IC50 in [1] was found to be 0.97 nM.

`O=C(Nc1ccc(C#CC2CCCCC2)cc1)c1ccc(CN2CCN(Cc3cccnc3)CC2)cc1` displayed a concentration for half-maximal inhibition (IC50) in data set [1] of 3.1 nM.

Turning to `COc1ccc(NC(=O)c2ccc(CN3CCOCC3)cc2)cc1`, the 50% inhibitory concentration (IC50) in [1] is 13900 nM.

Compound `C[C@@H]1CN(Cc2ccc(C(=O)Nc3ccc(C(F)(F)F)cc3)cc2)CCN1Cc1cccnc1` had a 50% inhibitory concentration (IC50) in data set [1] of 30 nM.

For `C[C@H]1CN(Cc2cccnc2)CCN1Cc1ccc(C(=O)Nc2ccc(C(F)(F)F)cc2)cc1`, in [1], the IC50 was determined as 3.3 nM.

`O=C(Nc1ccccc1I)c1ccc(CN2CCOCC2)cc1` yielded a concentration for half-maximal inhibition (IC50) in [1] of more than 20000 nM.

With `O=C(Nc1ccc(C(F)(F)F)cc1)c1ccc(CN2CCOCC2)cn1`, the half-inhibitory concentration (IC50) in [1] amounted to 230 nM.

`C[C@H]1CN(Cc2ccc(C(=O)Nc3ccc(C(F)(F)F)cc3)cc2)CCN1Cc1cccnc1` had an IC50 in data set [1] of 35 nM.

`O=C(Nc1ccc(C(F)(F)F)cc1)c1ccc(CN2CCOCC2)s1` registered an IC50 in [1] of 1600 nM.

In the case of `Ic1ccc(NCc2ccc(CN3CCOCC3)cc2)cc1`, the IC50 in [1] came to 2500 nM.

For the compound `O=C(Nc1ccc(C#Cc2ccccc2)cc1)c1ccc(CN2CCN(Cc3cccnc3)CC2)cc1`, the inhibition entry in the data set on U-251 [8] and in the data set on Mus musculus [6] was “Active” each time. The inhibition result with U-251 [9], in the data set on U-251 [10], in the data set with U-251 [11] and in the data set with Mus musculus [7] was “inactive” each time. Further, the concentration for half-maximal inhibition (IC50) in [1] is 7.9 nM.

For the compound `O=C(Nc1ccc(C(F)(F)F)cc1)c1ccc(CN2CCN(Cc3cccnc3)CC2)cc1`, the 50% inhibitory concentration (IC50) in [1] amounted to 14 nM.

Consider `O=C(Nc1ccc(C(F)(F)F)cc1)c1cccc(CN2CCOCC2)c1`, for which the half-inhibitory concentration (IC50) in data set [1] is more than 10000 nM.

As to `O=C(Nc1ccc(C(F)(F)F)cc1)c1ccc(CN2CCN(Cc3ccncc3)CC2)cc1`, the IC50 in data set [1] amounted to 7.9 nM.

Compound `CN(C(=O)c1ccc(CN2CCOCC2)cc1)c1ccc(I)cc1.Cl` registered an IC50 in [1] of 2200 nM.

`O=C(Nc1ccc(C(F)(F)F)cn1)c1ccc(CN2CCOCC2)cc1` returned an IC50 in [1] of 4000 nM.

In turn, `O=C(Nc1cccc(I)c1)c1ccc(CN2CCOCC2)cc1` yielded an IC50 in data set [1] of 2200 nM.

Turning to `COCCOCc1ccc(CN2CCN(Cc3ccc(C(=O)Nc4ccc(C#CC56CC7CC(CC(C7)C5)C6)cc4)cc3)[C@@H](C)C2)cn1`, in the data set with Mus musculus [12], the inhibition result is “Active”. This compound yielded a half-maximal inhibitory concentration (IC50) in data set [1] of 0.47 nM. The Activity in the data set with Mus musculus [13] is 92%.

In data set [1], `C[C@H]1CN(Cc2cccnc2)CCN1Cc1ccc(C(=O)Nc2ccc(C#CC34CC5CC(CC(C5)C3)C4)cc2)cc1` returned an IC50 of 2.6 nM.

In the case of `COCc1ccc(CN2CCN(Cc3ccc(C(=O)Nc4ccc(C#CC56CC7CC(CC(C7)C5)C6)cc4)cc3)[C@@H](C)C2)cn1`, the IC50 in data set [1] came out at 1.1 nM.

`O=C(Nc1ccc(C(F)(F)F)cc1)c1ccccc1CN1CCOCC1`: the half-maximal inhibitory concentration (IC50) in data set [1] is more than 10000 nM.

Compound `O=C(Nc1ccc(C(F)(F)F)cc1)c1ccc(CN2CCOCC2)cc1` displayed a half-inhibitory concentration (IC50) in data set [1] of 280 nM.

In data set [1], `O=C(Nc1ccc(C#Cc2cccnc2)cc1)c1ccc(CN2CCN(Cc3cccnc3)CC2)cc1` registered an IC50 of 34 nM.

The compound `FC(F)(F)c1ccc(/C=C/c2ccc(CN3CCOCC3)cc2)cc1` returned a half-inhibitory concentration (IC50) in data set [1] of 880 nM.

For the origin of these results see ChEMBL document CHEMBL3351307, “Synthesis and structure-activity relationships of novel, potent, orally active hypoxia-inducible factor-1 inhibitors” (Bioorg Med Chem, 2014).
